Assay [1] deals with T1, Tyrosine-protein phosphatase non-receptor type 11 (Homo sapiens) (UniProt Q06124).
T1 sequence (whole entry): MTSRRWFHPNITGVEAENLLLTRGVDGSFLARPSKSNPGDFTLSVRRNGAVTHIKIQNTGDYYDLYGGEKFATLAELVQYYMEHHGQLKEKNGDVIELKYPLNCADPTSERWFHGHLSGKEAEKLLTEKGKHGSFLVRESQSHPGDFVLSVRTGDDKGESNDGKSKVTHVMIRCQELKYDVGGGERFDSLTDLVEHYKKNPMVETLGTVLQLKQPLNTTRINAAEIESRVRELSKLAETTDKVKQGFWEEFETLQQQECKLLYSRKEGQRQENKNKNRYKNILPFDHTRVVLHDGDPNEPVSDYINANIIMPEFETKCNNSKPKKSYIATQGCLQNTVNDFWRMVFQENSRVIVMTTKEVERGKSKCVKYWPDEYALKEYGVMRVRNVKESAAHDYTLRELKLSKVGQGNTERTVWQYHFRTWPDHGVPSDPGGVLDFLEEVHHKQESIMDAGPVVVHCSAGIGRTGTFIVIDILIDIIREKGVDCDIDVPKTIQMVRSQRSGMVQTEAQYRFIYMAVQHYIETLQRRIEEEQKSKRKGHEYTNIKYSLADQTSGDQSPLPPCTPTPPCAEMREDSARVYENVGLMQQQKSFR
In words: Mixed type inhibition of human wild-type full length SHP2 assessed as substrate [Et] at 20 uM using H-Glu-Phe-pTyr-Ala-Glu-Val-Gly-Arg-Ser-Pro-Pro-Asp-Pro-Ala-Lys as substrate by Lineweaver-Burk plot analysis (reference value: 0.029 uM).

In assay [2] the target is T1, Tyrosine-protein phosphatase non-receptor type 11 (Homo sapiens). In words: Binding affinity to full length wild type GST-tagged SHP2 (unknown origin) luminescence spectrometry-based quenching assay. An outline of the steps:
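Intrinsic fluorescence quenching of full-length WT GST-SHP2 held at 3.0 µM in 20 mM Tris-HCl pH 7.5 while compound concentration is increased. Excitation 295 nm, emission 360–500 nm. Compound-alone fluorescence subtracted; intensities are relative. Triplicates shown from one of three repeats.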

Assay [3] has the same target. In words: Binding affinity to His-tagged SHP2 (unknown origin) assessed as melting temperature at 5 uM measured every 50 secs by thermal shift assay (reference value: 43.5 +/- 0.95 degC).
In assay [4] the target is T2, Tyrosine-protein phosphatase non-receptor type 11 (Mus musculus) (UniProt P35235).
T2 sequence (whole entry): T1 sequence (whole entry) with M450V, A550V, K590R
The assay can be described thus: Inhibition of SHP2 in mouse Ba/F3 cells assessed as reduction in IL3-stimulated AKT phosphorylation pretreated for 4 hrs followed by IL3 stimulation and measured after 5 to 60 mins by Western blot analysis. In kind it is cell-based. An outline of the steps:
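Ba/F3 cells starved overnight in serum- and cytokine-free RPMI1640. Treated with 20 µM compound for 4 h, then IL-3 (2 ng/mL) for the indicated times. RIPA lysates (50 µg) immunoblotted for p-Erk, p-Akt, p-Jak2 and p-Stat5, then reprobed for total proteins. Representative of three experiments.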

Assay [5] concerns T3, Tyrosine-protein phosphatase non-receptor type 11 (Mus musculus), P35235 [E76K].
T3 sequence (whole entry): T1 sequence (whole entry) with E76K, M450V, A550V, K590R
In words: Inhibition of PTPN11 E76K mutant in mouse embryonic fibroblasts assessed as inhibition of cell growth at 6 uM after 24 to 72 hrs by cell proliferation-based assay. An outline of the steps: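 Ptpn11 E76K/+ and Ptpn11 +/+ MEFs treated with 6 µM compound; cell number read by One Solution proliferation assay. Triplicates from one of three experiments.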

Assay [6] concerns NCI-H661. The assay can be described thus: Growth inhibition of PTPN11 N58S mutant harboring human NCI-H661 cells after 48 hrs by cell proliferation-based assay. In kind it is functional. Summed up: (§1)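 H661 (PTPN11 N58S/+) and H596 (WT PTPN11) lung cancer cells exposed to a concentration series for 48 h, DMSO as control. Cell number measured by One Solution proliferation assay. Triplicates from one of three repeated experiments.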

For assay [7], the system named is NCI-H661. The assay can be described thus: Growth inhibition of human NCI-H661 cells after 48 hrs by cell proliferation-based assay. In kind it is functional. An outline of the steps:
as §1

Assay [8] addresses T1, Tyrosine-protein phosphatase non-receptor type 11 (Homo sapiens). The assay can be described thus: Inhibition of wild type recombinant human SHP2 at 50 uM using H-Glu-Phe-pTyr-Ala-Glu-Val-Gly-Arg-Ser-Pro-Pro-Asp-Pro-Ala-Lys as substrate preincubated for 30 mins followed by substrate addition and measured after 30 mins by Malachite Green-reagent based assay. An outline of the steps:
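Full-length SHP2 or SHP1 (0.1 µg) preincubated with compound 30 min at room temperature in 25 mM Tris-HCl pH 7.4, 50 mM NaCl, 5 mM DTT, 2.5 mM EDTA. Phospho-peptide substrate added to 50 µM final; 30 min at 30 °C. Released phosphate read by Malachite Green at OD620. IC50 from six concentrations; three experiments.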

Structures are written as SMILES. Where a chain is given by its changes, count along the chain named. Calls of active or inactive are those of the source. The calls are words filed in the database; no cut-off is given here.

On to `CCOc1cc(O)c(C(=O)/C=C/c2ccc(Cl)cc2Cl)cc1CN1CCC=C(n2c(=O)[nH]c3ccccc32)C1`, for which the values for the Activity in assay [1] and in assay [2] were 0.029 µM and “Dose-dependent effect”, respectively. The Tm in assay [3] was found to be 46.3 °C. Besides, the inhibition result in assay [4] was “Dose-dependent effect”. Moreover, the “growth inhibition (GI)” value in assay [5] and in assay [6] was “Active” in each case. Moreover, the “growth inhibition (GI)” value in assay [7] is “Dose-dependent effect”. For the same compound, the inhibition entry in assay [8] is “Active”.
